18 molecules from ChEMBL document CHEMBL1153207, “Continued exploration of the triazolopyridine scaffold as a platform for p38 MAP kinase inhibition” (Bioorg Med Chem Lett, 2010) can be followed below.

The IC50 is the midpoint of a concentration-inhibition curve. Read a low IC50 as greater potency. Broadly, the inhibition in vivo is the relative decrease from the control value, in per cent. High values mean a response far below the control, low ones a response near the control.

Series [1] is described as follows: Metabolic stability in rat liver microsomes at 2 uM. The note with it: read-out: Stability. It is filed as ADME, Microsome.
Series [2] addresses Mitogen-activated protein kinase 14 (Homo sapiens, UniProt Q16539). Nature of the series: Inhibition of p38 alpha.
The nature of series [3]: Metabolic stability in human liver microsomes at 2 uM. It is filed as ADME, Microsome. The note with it: read-out: Stability. A general note: Liver microsomes are a subcellular fraction often used to study metabolism.
Series [4] relates to Rattus norvegicus. Nature of the series: Inhibition of LPS-stimulated TNFalpha release Lewis rat at 5 mg/kg after 4 hrs by ELISA. Format: functional. In short, it runs like this:
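Male Lewis rats were pre-dosed with compound at set times before an iv lipopolysaccharide challenge. Blood was taken 1.5 h after challenge and TNF-α levels were measured by ELISA.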
On the technique in general: ELISA stands for enzyme-linked immunosorbent assay.

Each structure is given as a SMILES string.

Chain of Mitogen-activated protein kinase 14 (Q16539 whole entry): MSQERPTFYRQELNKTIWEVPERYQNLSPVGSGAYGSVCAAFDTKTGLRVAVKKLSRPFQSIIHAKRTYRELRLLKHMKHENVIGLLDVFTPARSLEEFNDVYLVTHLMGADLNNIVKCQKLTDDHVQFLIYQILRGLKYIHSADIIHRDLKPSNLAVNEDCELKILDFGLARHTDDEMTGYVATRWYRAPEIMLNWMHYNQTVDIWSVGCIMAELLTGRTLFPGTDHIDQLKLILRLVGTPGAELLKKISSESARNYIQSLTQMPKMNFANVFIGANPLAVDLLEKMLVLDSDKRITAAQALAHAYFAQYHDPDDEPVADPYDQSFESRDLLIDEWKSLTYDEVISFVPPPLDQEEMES

Regarding `CC(C)c1nnc2ccc(C(=O)c3ccc(F)cc3F)cn12`, the remaining at 2 µM in series [1] turned out to be 88%; in series [3], 74%. In series [2], this molecule had an IC50 of 1.05 µM.

For the molecule `CC(C)c1nnc2cc(Cl)c(Sc3ccc(F)cc3F)c(Cl)n12`, the remaining at 2 µM in series [1] worked out at 20%; in series [3], 39%.

Take `CC(C)c1nnc2cc(Cl)c(Sc3ccc(F)cc3F)cn12`: the remaining at 2 µM amounted to 37% in series [1] and 71% in series [3].

For `CC(C)c1nnc2ccc(Sc3ccc(Br)cc3C(F)(F)F)cn12`, the IC50 in series [2] was above 10 µM.

On to `COC(=O)c1ccc(-c2nnc3ccc(Sc4ccc(F)cc4F)cn23)cc1`, for which, in series [2], half-maximal inhibition (IC50) was put at 0.322 µM.

Molecule `CC(C)c1nnc2ccc(Sc3ccc(Cl)cc3Cl)cn12` yielded an IC50 in series [2] of 8.24 µM. This IC50 is about 26-fold higher than that of the molecule before.

Consider `CC(C)c1nnc2ccc(Sc3ccc(F)cc3C(F)(F)F)cn12`, for which, in series [2], the IC50 is above 10 µM.

With `CC(C)c1nnc2ccc(CCc3ccc(F)cc3F)cn12`, the remaining at 2 µM in series [1] came out at 54%; in series [3], 53%. In series [2], the midpoint of inhibition, the IC50, lay at 0.085 µM.

For `CC(C)c1nnc2ccc(S(=O)(=O)c3ccc(F)cc3F)cn12`, the IC50 in series [2] is above 10 µM.

Regarding `CC(C)c1nnc2ccc([S+]([O-])c3ccc(F)cc3F)cn12` (centres undefined), the remaining at 2 µM in series [1] and in series [3] was 100% throughout.

As for `CC(C)c1nnc2ccc(C(=O)Cc3cc(F)cc(F)c3)cn12`, the half-inhibitory concentration (IC50) in series [2] was found to be 7.37 µM.

On to `Fc1ccc(Sc2ccc3nnc(C4CCNCC4)n3c2)c(F)c1`, for which the IC50 in series [2] turned out to be 3.77 µM.

With `CC(C)c1nnc2ccc(Sc3ccc(F)cc3F)c(Cl)n12`, the remaining at 2 µM in series [1] is 23%; in series [3], 65%.

Consider `O=C(O)c1ccc(-c2nnc3ccc(Sc4ccc(F)cc4F)cn23)cc1`, for which the IC50 in series [2] is 1.17 µM.

Consider `CC(C)c1nnc2cc(Cl)c(Sc3ccc(F)cc3F)c(Br)n12`, for which the remaining at 2 µM turned out to be 9% in series [1] and 24% in series [3].

In the case of `CC(C)c1nnc2ccc(C(=O)Nc3cc(F)cc(F)c3)cn12`, in series [2], the IC50 was above 10 µM.

In series [2], `Fc1ccc(Sc2ccc3nnc(-c4ccc(F)cc4F)n3c2)c(F)c1` came in with an IC50 of 0.0072 µM.

For `CC(C)c1nnc2ccc(Sc3ccc(F)cc3F)cn12`, the remaining at 2 µM in series [1] amounted to 46%; in series [3], 89%. This molecule had an inhibition in vivo at 5 mg/kg in series [4] of 61%.
